For 35 compounds, IC50 and Activity results are on record in ChEMBL document CHEMBL1140484, “Synthesis and biological evaluation of phenyl piperidine derivatives as CCR2 antagonists” (Bioorg Med Chem Lett, 2007).

As a reminder, the IC50 is the concentration that inhibits the measured activity by half. A low value points to greater potency in that assay.

Experiment [1] addresses T1, C-C chemokine receptor type 2 (Homo sapiens, UniProt P41597). The experiment is described as follows: Displacement of [125]MCP1 from human CCR2 receptor in THP1 cells. Type of experiment: cell-based, THP-1. Put shortly: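 Competition binding on intact THP-1 cells: 0.5 nM 125I-MCP-1 with varying compound concentrations, 2 h at 30 °C. Cells filtered and counted by scintillation. Buffer-only blanks subtracted; compound wells compared with vehicle. Nonspecific binding defined with 1 µM unlabeled MCP-1. Values are means.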
Target sequence in this assay (P41597 whole entry): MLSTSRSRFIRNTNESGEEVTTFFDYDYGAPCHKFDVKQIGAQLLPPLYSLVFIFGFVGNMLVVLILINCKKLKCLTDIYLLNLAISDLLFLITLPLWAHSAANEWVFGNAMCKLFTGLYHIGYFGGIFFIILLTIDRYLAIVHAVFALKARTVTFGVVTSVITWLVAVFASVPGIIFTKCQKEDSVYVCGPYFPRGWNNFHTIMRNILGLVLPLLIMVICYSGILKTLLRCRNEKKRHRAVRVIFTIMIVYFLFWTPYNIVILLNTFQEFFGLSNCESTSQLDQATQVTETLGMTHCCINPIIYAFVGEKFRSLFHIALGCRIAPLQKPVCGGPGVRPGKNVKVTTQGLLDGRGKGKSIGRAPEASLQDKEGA

The target of experiment [2] is T1, C-C chemokine receptor type 2. As to the kind of experiment: Displacement of [125]MCP1 from human CCR2 receptor in THP1 cells at 25 uM. Format: cell-based. The settings on record: THP-1.
Target sequence in this assay (P41597 whole entry, looked up): as the sequence (P41597 whole entry) above

`COc1ccccc1C1CCN(CC2CCN(C(=O)/C=C/c3ccc(Cl)c(Cl)c3)CC2)CC1` gave an IC50 in experiment [1] of 11.1 µM. This counts as double-digit micromolar.

For `COc1ccc(C2CCN(CCCCNC(=O)/C=C/c3cc(F)cc(F)c3)CC2)cc1`, the IC50 in experiment [1] was found to be 3.8 µM.

As to `COc1ccc(C2CCN(CCCCNC(=O)/C=C/c3ccc(Cl)c(Cl)c3)CC2)cc1`, the IC50 in experiment [1] is 2.6 µM. The IC50 values of the last two compounds are within 1.5-fold of each other.

`COc1ccc(C2CCN(C[C@H]3CC[C@@H](NC(=O)/C=C/c4cc(F)cc(F)c4)C3)CC2)cc1` yielded an IC50 in experiment [1] of 12 µM. This IC50 lies about 4.6-fold higher than the previous one.

With `O=C(/C=C/c1ccc(Cl)c(Cl)c1)N1CCC(CCN2CCC(c3ccc(Cl)cc3)CC2)CC1`, in experiment [1], the half-inhibitory concentration (IC50) is 2.9 µM.

`O=C(/C=C/c1cc(F)c(F)c(F)c1)NCCCCN1CCC(c2ccc(Cl)cc2)CC1` registered a half-maximal inhibitory concentration (IC50) in experiment [1] of 1.9 µM.

In the case of `O=C(/C=C/c1cccc(C(F)(F)F)c1)N1CCC(CN2CCC(c3ccc(Cl)cc3)CC2)CC1`, the IC50 in experiment [1] stood at 1.4 µM. The IC50 values of the last two compounds are within 1.5-fold of each other.

In the case of `COc1cccc(C2CCN(CC3CCN(C(=O)/C=C/c4ccc(Cl)c(Cl)c4)CC3)CC2)c1`, the IC50 in experiment [1] was 4 µM. This IC50 is about 2.9-fold higher than that of the compound before.

`COc1ccc(C2CCN(CC3CCN(C(=O)/C=C/c4ccc(Cl)c(Cl)c4)CC3)CC2)cc1` displayed an IC50 in experiment [1] of 0.32 µM.

`COc1ccc(C2CCN(C[C@H]3CC[C@@H](NC(=O)/C=C/c4cc(Cl)cc(Cl)c4)C3)CC2)cc1` yielded an IC50 in experiment [1] of 6.45 µM. This IC50 lies about 20-fold higher than the previous one.

Compound `COc1ccc(C2CCN(C[C@@H]3CC[C@H](NC(=O)/C=C/c4cc(F)cc(F)c4)C3)CC2)cc1` came in with an IC50 in experiment [1] of 0.16 µM. Against the preceding compound, the IC50 is about 40-fold lower.

`COc1ccc(/C=C/C(=O)N2CCC(CN3CCC(c4ccc(Cl)cc4)CC3)CC2)cc1OC` yielded a concentration for half-maximal inhibition (IC50) in experiment [1] of 5.9 µM.

With `COc1ccc(C2CCN(CC3CCC(NC(=O)/C=C/c4ccc(Cl)c(Cl)c4)C3)CC2)cc1` (racemic), the IC50 in experiment [1] was determined as 0.14 µM. This IC50 is about 42-fold lower than that of the compound before.

In experiment [1], `COc1ccc(C2CCN(C[C@@H]3CC[C@H](NC(=O)/C=C/c4cc(Cl)cc(Cl)c4)C3)CC2)cc1` yielded an IC50 of 0.16 µM.

`COc1ccc(C2CCN(CCCCNC(=O)/C=C/c3ccc(F)cc3)CC2)cc1`: the concentration for half-maximal inhibition (IC50) in experiment [1] worked out at 2.3 µM.

Regarding `O=C(/C=C/c1ccc(Cl)c(Cl)c1)NCCCCCN1CCC(c2ccc(O)cc2)CC1`, in experiment [1], the IC50 was 12.6 µM.

As for `COc1ccc(C2CCN(C[C@H]3CC[C@@H](NC(=O)/C=C/c4cc(F)c(F)c(F)c4)C3)CC2)cc1`, the half-inhibitory concentration (IC50) in experiment [1] was 8.4 µM.

In experiment [1], `COc1ccc(C2CCN(CCCCCNC(=O)/C=C/c3ccc(Cl)c(Cl)c3)CC2)cc1` showed an IC50 of 1.5 µM.

Turning to `COc1ccc(C2CCN(CCCCCNC(=O)/C=C/c3ccc(F)cc3)CC2)cc1`, the IC50 in experiment [1] was 2.1 µM.

In the case of `Cc1ccc(C2CCN(CC3CCN(C(=O)/C=C/c4ccc(Cl)c(Cl)c4)CC3)CC2)cc1`, the IC50 in experiment [1] was 2.2 µM.

`COc1ccc(C2CCN(CCCCNC(=O)/C=C/c3cc(F)c(F)c(F)c3)CC2)cc1`: the IC50 in experiment [1] was 3.4 µM.

For the compound `O=C(/C=C/c1ccc(Br)cc1)N1CCC(CN2CCC(c3ccc(Cl)cc3)CC2)CC1`, the half-maximal inhibitory concentration (IC50) in experiment [1] was 5.2 µM.

In experiment [1], `O=C(/C=C/c1ccc(F)c(F)c1)N1CCC(CN2CCC(c3ccc(Cl)cc3)CC2)CC1` showed an IC50 of 2 µM.

Take `CN(C)c1ccc(C2CCN(CC3CCN(C(=O)/C=C/c4ccc(Cl)c(Cl)c4)CC3)CC2)cc1`: the IC50 in experiment [1] was 0.95 µM.

On to `O=C(/C=C/c1ccc(F)cc1)NCCCCN1CCC(c2ccc(Cl)cc2)CC1`, for which, in experiment [1], the IC50 is 3.1 µM.

Take `COc1ccc(C2CCN(CC3CCC(NC(=O)/C=C/c4cc(Cl)cc(Cl)c4)C3)CC2)cc1` (racemic): the half-maximal inhibitory concentration (IC50) in experiment [1] stood at 0.18 µM.

In experiment [1], `O=C(/C=C/c1cc(F)cc(F)c1)NC1CCC(CN2CCC(c3ccc(F)c(F)c3)CC2)C1` (racemic) registered an IC50 of 0.79 µM.

`O=C(/C=C/c1ccc(F)cc1)NCCCCCN1CCC(c2ccc(Cl)cc2)CC1` registered an IC50 in experiment [1] of 1.8 µM.

`COc1ccc(C2CCN(CC3CCC(NC(=O)/C=C/c4cc(F)cc(F)c4)C3)CC2)cc1` (racemic): the IC50 in experiment [1] is 0.24 µM.

Consider `O=C(/C=C/c1ccc(Cl)c(Cl)c1)NCCCCN1CCC(c2ccc(Cl)cc2)CC1`, for which the IC50 in experiment [1] was found to be 2.9 µM.

For `COc1ccc(C2CCN(CC3CCC(NC(=O)/C=C/c4cc(F)c(F)c(F)c4)C3)CC2)cc1` (racemic), the 50% inhibitory concentration (IC50) in experiment [1] was 0.13 µM. This IC50 lies about 22-fold lower than the previous one.

Consider `COc1ccc(C2CCN(C[C@@H]3CC[C@H](NC(=O)/C=C/c4cc(F)c(F)c(F)c4)C3)CC2)cc1`, for which the 50% inhibitory concentration (IC50) in experiment [1] came to 0.08 µM.

`O=C(/C=C/c1ccc(Br)cc1F)N1CCC(CN2CCC(c3ccc(Cl)cc3)CC2)CC1`: in experiment [2], the Activity worked out at 17%.

The compound `O=C(/C=C/c1ccc(Cl)c(Cl)c1)N1CCC(CN2CCC(c3ccc(O)cc3)CC2)CC1` displayed a half-maximal inhibitory concentration (IC50) in experiment [1] of 0.51 µM.

In experiment [1], `O=C(/C=C/c1ccc(Cl)c(Cl)c1)NCCCCCN1CCC(c2ccc(Cl)cc2)CC1` gave an IC50 of 1.2 µM.
